This is an account of results in the EternaBench riboswitch data.

The subject of the data set is MS2 coat protein. In words: apparent Kd, MS2 coat protein; higher = weaker binding; RNA-MaP array; FMN 200 µM where present. The method in brief: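 Stalled E. coli RNA polymerase transcribed the designs on Illumina sequencing-chip clusters. SNAP-549-labelled MS2 coat protein was titrated from 0.7 or 1.5 nM, doubling to 3 µM, without and then with constant ligand, in 100 mM Tris-HCl pH 7.5, 80 mM KCl, 4 mM MgCl2, BSA, DTT, yeast tRNA and Tween-20. Per-cluster binding curves were fitted to green signal normalised to red-channel RNA signal and control-cluster median Fmax. The apparent Kd is the median of the filtered fits.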

Where [1] appears, read: designed as: OFF switch for flavin mononucleotide, no ligand.
Where [2] appears, read: ligand present: flavin mononucleotide, designed as: OFF switch for flavin mononucleotide.
Setting [3] is: designed as: ON switch for flavin mononucleotide, no ligand.
Where [4] appears, read: ligand present: flavin mononucleotide, designed as: ON switch for flavin mononucleotide.

By apparent Kd is commonly meant the concentration giving half-maximal binding under the conditions of the assay. On to “GUACGUGGACAGAAGGUGACAUGAGGAUCACCCAUGUUAGUUGAGGUACCAGCGAUCUGCGUGAUUGAGGAUAUGUCUGCGGGC”, for which the “apparent Kd” value came out at 11.9 nM under setting [1] and 13.8 nM under setting [2].
With “CACAGGGAUUCAGGAUAUAUUAGCCGAGGCCGCGUAGAAGGGAAAUCCUGACAUGAGGAUCACCCAUGUUAACCCACUUUUCAU”, the “apparent Kd” value under setting [3] was 28.1 nM and the “apparent Kd” value under setting [4] was determined as 28.4 nM.
As for “CCGCUCUUGGUCAGGAUAUCUAUGCGGGCCAGCACAGAGAAGGGACAUGAGGAUCACCCAUGUUUCGGGAUGUA”, the “apparent Kd” value under setting [1] was 22.3 nM and the “apparent Kd” value under setting [2] stood at 38.9 nM.
Turning to “CCUCCGUAUUAGGAUAUCGUCCAGGAAACUGGACGAGAAGGAAUGACAUGAGGAUCACCCAUGUUAACGUGAUG”, the “apparent Kd” value is 21.5 nM under setting [1] and 50 nM under setting [2].
On to “CAGUUCUGAGGAUAUCCACCCUCCUACAUGAGGAUCACCCAUGUUUCCCUCUGGGUUUUCGGAGAAGGCAGUUAUC”, for which the “apparent Kd” value is 44.7 nM under setting [1] and 79.6 nM under setting [2].
Consider “CAGUACUGAGGAUAUACAUGAGGAUCACCCAUGUGUUCCAGCUAGGAAACUUGCAAAAGUAGAAGGCAGUACUG”, for which the “apparent Kd” value came out at 12.1 nM under setting [1] and 30.6 nM under setting [2].
Take “GCCAUCGCAUGAGGAUAUGGCACCGUUUCGGUGCCAGAAGGCAUGUCAUAAGACAUGAGGAUCACCCAUGUAGUUAAGAUGGCA”: the “apparent Kd” value under setting [3] came out at 741 nM and the “apparent Kd” value under setting [4] was found to be 47.6 nM.
With “GUAGGCGACCAGAAGGGUGACAUGAGGAUCACCCAUGUAGGUGUGUUCCCGCUUAGGAGCCACCCACAGGAUAUGGUUGGUUAG”, the “apparent Kd” value by setting is: under setting [3], 27.6 nM; under setting [4], 23.9 nM.
In the case of “CUCAAGUCAGGAUAUCCAGCUGUGUUCCGGGACUCGUAGUUGGAGAAGGGACAUGAGGAUCACCCAUGUCAGCC”, the “apparent Kd” value under setting [1] worked out at 32.3 nM and the “apparent Kd” value under setting [2] was 67.8 nM.
Take “CGAUGAGGAGUGAGGAUAUCGUGUUCGAAAGAACGUGAGAAGGCACAUGAGGAUCACCCAUGUGAUCCUUAUCG”: the “apparent Kd” value under setting [1] stood at 28.3 nM and the “apparent Kd” value under setting [2] worked out at 67.9 nM.
As for “GAGUAGUUGAAAGGAUAUUGAUUGUUAUAGAAUCAAGAAGGUUCUAACAUGAGGAUCACCCAUGUAGGACUAUUCCUGUGUAUC”, the “apparent Kd” value under setting [3] is 12.3 nM and the “apparent Kd” value under setting [4] turned out to be 9.66 nM.
As to “AAUGUGUCAGGAUAUUGUUAGUUUAGUUGUUUGUAUUAGUUCGAGAAGGGACAUGAGGAUCACCCAUGUUGUUA”, the “apparent Kd” value under setting [1] amounted to 36.4 nM and the “apparent Kd” value under setting [2] was determined as 29.1 nM.
For the sequence “CUGAAGAUAUCAGGAUAUCUAUUUCCUACAUGAGGAUCACCCAUGUAGGUGAUCAGCCGAGUAAAGGAGAAGGGAUAUCUUUAG”, the “apparent Kd” value was determined as 27.1 nM under setting [3] and 10.1 nM under setting [4].
Turning to “GUUAUUUAUGUAGGAUAUGCGAGGCGAGCCUAAGCAGAAGGACAUGAGGAUCACCCAUGUAUUGCGGUUUGUGUUCAGAUCGCU”, the “apparent Kd” value stood at 27.3 nM under setting [1] and 84.9 nM under setting [2].
Taken in the same sequence, the figures for “AGGGUUGUGCUAGGAUAUCCAGGUUUGCAACAAGGAGAAGGAGCACAUGAGGAUCACCCAUGUUCUCAAAGGCCAUGGCAAUAU” were 12.4 nM and 56.3 nM.
Take “UAAAGACAUGAGGAUCACCCAUGUGAGGAUAUCGGAGGUGACGGAGCGUCGAGUUCGGCGAGAAGGCGCAGGAA”: the “apparent Kd” value is, setting by setting: under setting [1], 81 nM; under setting [2], 53.9 nM.
In the same order, the values of “ACUUGACAUGAGGAUCACCCAUGUCAGGAUAUAGUAGGACAAAUAAAUAAAAGUUCUACUAGAAGGGACGUGGG” are 21.6 nM and 22.4 nM.
As for “AAUAAACUCACAGGAUAUAGCAUAAGUCGCGUGAACUUACAGGCGACUAUGCUAGAAGGGUGACCACAUGAGGAUCACCCAUGU”, the “apparent Kd” value was determined as 805 nM under setting [3] and 158 nM under setting [4].
For “GUGCGGUCAGGAUAUGCAUGGCGGGACUUGCGUCGUGGCGUGGAGAAGGGACAUGAGGAUCACCCAUGUGGAGG”, the “apparent Kd” value amounted to 107 nM under setting [1] and 84.9 nM under setting [2].
As to “CUUAUGUGAGGAUAUGUACAGAAAAAACUGGGUGUAACUGUACAGAAGGCACAUGAGGAUCACCCAUGUGUAUU”, the “apparent Kd” value stood at 98.5 nM under setting [1] and 34.1 nM under setting [2].
